From ChEMBL document CHEMBL1136128, “3-(2-Benzyloxyphenyl)isoxazoles and isoxazolines: synthesis and evaluation as CFTR activators” (Bioorg Med Chem Lett, 2003) come the findings set out here.

Substrate in data set [1]: COc1ccc(COc2ccccc2-c2cc(CCO)on2)cc1
The experiment in a line: (§1) Vmax (maximal I influx) of compound against CFTR (cystic fibrosis transmembrane conductance regulator) in rat was determined. A digest of the protocol: (§2)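 Cells stably co-expressing human wild-type CFTR and YFP-H148Q were grown to confluence in 96-well plates and washed in PBS. Compounds were added from DMSO stocks, with full dose–responses run. A 100 mM inward iodide gradient was applied at 37 °C. Iodide influx was taken from the slope of the YFP fluorescence time course. Kd and Vmax (mM/s) are means of three or more experiments.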

Substrate in data set [2]: COC(=O)C1CC(c2cc(Br)ccc2OCc2ccc(OC)cc2)=NO1
The data set is described as §1. The method in brief:
as §2

Substrate in data set [3]: COc1ccc(COc2ccc(Br)cc2-c2cc(CO)on2)cc1
The data set is described as §1. The method in brief: as §2

Substrate in data set [4]: COc1cccc(COc2ccccc2C2=NOC(CO)C2)c1
The description is as §1. The method in brief: as §2

Substrate in data set [5]: COc1cccc(COc2ccccc2C2=NOC(CCl)C2)c1
The data set is described as §1. The method in brief: as §2

Substrate in data set [6]: COC(=O)C1CC(c2ccccc2OCc2ccc(Br)cc2)=NO1
The description is as §1. The method in brief:
as §2

Substrate in data set [7]: OCc1cc(-c2ccccc2OCc2ccc(Br)cc2)no1
Described as §1. A digest of the protocol: as §2

Substrate in data set [8]: COC(=O)C1CC(c2ccccc2OCc2cccc(OC)c2)=NO1
The data set is described as §1. The method in brief: as §2

Substrate in data set [9]: ClCc1cc(-c2ccccc2OCc2ccc(Br)cc2)no1
The description is as §1. A digest of the protocol: as §2

Substrate in data set [10]: COC(=O)c1cc(-c2ccccc2OCc2ccc(Br)cc2)no1
The data set is described as §1. A digest of the protocol: as §2

Substrate in data set [11]: COC(=O)C1CC(c2ccccc2OCc2ccc(OC)cc2)=NO1
Described as §1. A digest of the protocol:
as §2

Substrate in data set [12]: COc1ccc(COc2ccccc2-c2cc(CO)on2)cc1
The data set is described as §1. The method in brief:
as §2

Substrate in data set [13]: COc1ccc(COc2ccccc2C2=NOC(CO)C2)cc1
Described as §1. The method in brief: as §2

Substrate in data set [14]: COc1cccc(COc2ccccc2-c2cc(CO)on2)c1
The description is as §1. The method in brief: as §2

Substrate in data set [15]: OCCc1cc(-c2ccccc2OCc2ccc(Br)cc2)no1
The description is as §1. A digest of the protocol: as §2

Substrate in data set [16]: COC(=O)c1onc(-c2ccccc2OCc2ccc(Br)cc2)c1C(=O)OC
The data set is described as §1. A digest of the protocol:
as §2

Substrate in data set [17]: COc1cccc(COc2ccccc2-c2cc(CCO)on2)c1
The data set is described as §1. The method in brief:
as §2

Substrate in data set [18]: COc1ccc(COc2ccccc2C2=NOC(CCl)C2)cc1
Described as §1. A digest of the protocol: as §2

B1: Cystic fibrosis transmembrane conductance regulator (Rattus norvegicus), P34158 (protein)
chain: MQKSPLEKASFISKLFFSWTTPILRKGYRHHLELSDIYQAPSSDSADHLSEKLEREWDREQASKKKPQLIHALRRCFVWRFVFYGVLLYLGEVTKAVQPVLLGRIIASYDPDNTEERSIAIYLGIGLCLLFIVRTLLLHPAIFGLHHIGMQMRIAMFSLIYKKTLKLSSRVLDKISIGQLISLLSNNLNKFDEGLALAHFIWIAPLQVVLLMGLLWDLLQFSAFCGLGLLIVLVIFQAILGKMMVKYRDKRAAKINERLVITSEVIDNIYSVKAYCWESAMEKIIESLREEELKMTRRSAYMRFFTSSAFFFSGFFVVFLSVLPYTVINGIVLRKIFTTISFCIVLRMSVTRQFPTAVQIWYDSLGMIRKIQDFLQTQEYKVLEYNLMFTGLVMENVTAFWEEGFQELLEKVQLNNDDRKTSNGENHLSFSHLCLVGNPVLKNINLNIKKGEMLAITGSTGAGKTSLLMLILGELEASEGIIKHSGRVSFSSQISWIMPGTIKENIIFGVSYDEYRYKSVVKACQLQEDITKFAEQDNTVLGEGGVTLSGGQRARISLARAVYKDADLYLLDSPFGYLDVLTEEQIFESCVCKLMASKTRILVTSKMEQLKKADKILILHEGSSYFYGTFSELQSLRPDFSSKLMGYDTFDQFTEERRSSILTETLRRFSVDDASTTWNKAKQSFRQTGEFGEKRKNSILSSFSSVKKISIVQKTPLSIEGESDDLQERRLSLVPDSEHGEAALPRSNMITAGPTFPGRRRQSVLDLMTFTPSSVSSSLQRTRASIRKISLAPRISLKEEDIYSRRLSQDSTLNITEEINEEDLKECFFDDMVKIPTVTTWNTYLRYFTLHRGLFAVLIWCVLVFLVEVAASLFVLWLLKNNPVNGGNNGTKIANTSYVVVITSSSFYYIFYIYVGVADTLLALSLFRGLPLVHTLITASKILHRKMLHSILHAPMSTFNKLKAGGILNRFSKDIAILDDFLPLTIFDFIQLLFIVVGAIIVVSALQPYIFLATVPGLAVFILLRAYFLHTSQQLKQLESEGRSPIFTHLVTSLKGLWTLRAFRRQTYFETLFHKALNLHTANWFMYLATLRWFQMRIDMIFVLFFIVVTFISILTTGEGEGTTGIILTLAMNIMSTLQWAVNSSIDTDSLMRSVSRVFKFIDIQTEESICTKIMKELHSEDSPNALVIKNEHVKKCDTWPSGGEMVVKDLTVKYVDDGNAILENISFSISPGQRVGLLGRTGSGKSTLLSAFLRMLNIKGEIQIDGVSWNSMTLQEWRKAFGVITQKVFIFSGTFRQNLDPNGKWRDEEIWKVADQVGLKSVIEQFPGQLNFTLVDGGYVLSHGHKQLMCLARSVLSKAKIILLDEPSANLDPITYQVIRRVLRQAFAGCTVVLCEHRIEAMLDCQRFLVIEQGNVWQYESLQALLSEKSVFQRALSSSEKMKLFHGRHSSKQKPRTQITAVKEETEEEVQETRL
Regarding B1, the Vmax was determined as 1.05 mM/s in data set [1]; 1.04 mM/s in [2]; 1.03 mM/s in [3]; 0.99 mM/s in data set [4]; 1.02 mM/s in [5]; 0.81 mM/s in data set [6]. Further, the maximal velocity (Vmax) in [7] was determined as 1.06 mM/s; in data set [8], 1.08 mM/s; in [9], 1.02 mM/s; in data set [10], 1.01 mM/s; in data set [11], 1.13 mM/s; in data set [12], 1.06 mM/s. Also, the Vmax in data set [13] was found to be 1.07 mM/s; in data set [14] it was 1.04 mM/s; in data set [15] it was 1.02 mM/s; in data set [16], 0.97 mM/s; in [17], 0.94 mM/s; in data set [18] it was 1.2 mM/s.

By Vmax is commonly meant the rate approached at saturating substrate.
